# Measured values of several laboratories.
# Compare with care: the assays were run in different laboratories.
# Target: Mitogen-activated protein kinase 10 (MAPK10, Homo sapiens, UniProt P53779)
SMILES,assay,conditions,remaining binding [%]
CN(C)C(=O)Cn1cc(-c2nc([C@@](C)(c3ccc(-c4cnc(N)nc4)cc3)C3CC3)no2)cn1,"cell-free assay, competition with immobilised ligand",1 µM,94
C[C@@H]1CCN(c2nccc(-c3cnn4ncccc34)n2)C1,binding,1 µM,34
CCN1CCN(Cc2ccc(C(=O)Nc3ccc(C)c(Oc4ccc5c(c4)CC(=O)N5)c3)cc2C(F)(F)F)CC1,"binding, competition with immobilised ligand",1 µM,81
N#Cc1ccccc1CSc1nnc2c(n1)[nH]c1ccccc12,"binding, competition with immobilised ligand",10 µM,100
CC1=C(C#N)[C@@H](c2ccc3[nH]nc(C)c3c2)C(C#N)=C(c2ccc(Cl)cc2)N1,"cell-free assay, competition with immobilised ligand",1 µM,68.8
COc1ccnn2ncc(-c3ccnc(N(C)C)n3)c12,binding,1 µM,80
C[C@@H]1CN(c2ccc3ncc(-c4ccc5[nH]nc(C6CC6)c5c4)n3n2)C[C@H](C)O1,"binding, competition with immobilised ligand",0.5 µM,52
CN(C)c1ncc(F)c(-c2cnn3ncccc23)n1,binding,1 µM,73
CCOCCn1cc(C(=O)Nc2ccc(-n3nc(-c4cccnc4)cc3C(F)(F)F)cn2)ccc1=O,"cell-free assay, competition with immobilised ligand",1 µM,100
O=C(NCC1CCOCC1)c1n[nH]cc1NC(=O)c1c(F)cccc1F,"binding, competition with immobilised ligand",1 µM,31
N[C@H]1CCN(c2nccc(-c3cnn4ncccc34)n2)C1,binding,1 µM,60
O=C(O)[C@@H]1[C@@H](Cn2nnc3ccccc3c2=O)CC[C@H]1C(=O)c1ccc(OCCC2CCOCC2)cc1,"cell-free assay, competition with immobilised ligand",1 µM,100
COc1cnc(Nc2cccc(S(N)(=O)=O)c2)nc1N1CCN(c2ccccc2)CC1,"binding, competition with immobilised ligand",1 µM,83
Cc1noc([C@H]2C[C@@H](c3ccc(C(F)(F)F)cc3)CN(C(=O)N3CCS(=O)(=O)C3)C2)n1,"cell-free assay, competition with immobilised ligand",1 µM,88
CN(C)c1nccc(-c2cnc3ncccn23)n1,binding,1 µM,70
CCC(=O)N[C@H]1CC[C@@H](C(=O)N(C)c2ccc(-c3nc4ccccc4o3)cc2)C1,"cell-free assay, competition with immobilised ligand",1 µM,85
Cc1cnc(Nc2ccc(C(=O)N3CCC(N4CCCC4)CC3)cc2)nc1-c1cc2ccccc2s1,"binding, competition with immobilised ligand",1 µM,8.6
c1cnn2ncc(-c3ccnc(N4CCC45COC5)n3)c2c1,binding,1 µM,27
O=C1CCc2cc(Nc3cc(OC4CCOCC4)c([N+](=O)[O-])cc3Cl)ccc2N1,"cell-free assay, competition with immobilised ligand",1 µM,98
CC(C)(C)c1ccc(-c2nc(CBr)nn2-c2cccc(O)c2)cc1,"cell-free assay, competition with immobilised ligand",10 µM,65
O=C(NCCCN1CCOCC1)c1ccc(Nc2nccc(-c3cc4ccccc4s3)n2)cc1,"binding, competition with immobilised ligand",1 µM,15
FC(F)(F)Oc1cccc(-c2cnc3ccc(-c4ccncc4)nn23)c1,"cell-free assay, competition with immobilised ligand",5 µM,65
O=C(c1ccc(Nc2ncc(Cl)c(-c3ccc(Cl)s3)n2)cc1)N1CCC(N2CCCC2)CC1,"binding, competition with immobilised ligand",1 µM,1.1
COc1ncc2cc3ccccc3nc2c1C#N,"cell-free assay, competition with immobilised ligand",5 µM,100
